Screens: PubChem BioAssay, several laboratories
Measles CPE: compounds protecting cells from measles virus cytopathic effect, primary screen, measles RdRp inhibitor project, single point, MLSMR library, absorbance. Measles virus-infected cells, CPE protection. protection (pct of control), % at 4 µM. 140,000 compounds, 1.5% hits. AID 841, 2007; in the data active means protection mostly above about 24%, no sharp cut-off; inactive means mostly below about 26%
WT yeast gro inh: growth inhibition of WT strain, primary screen, mitochondrial fusion inhibitor project, WT and mutant strains, chemical genetic. mitochondrial fusion phenotypic screen. inhibition, % at 10 µM. 190,000 compounds, 2.1% hits; in the data active means inhibition above about 58%; tested in S. cerevisiae
RAM network inh: inhibitors of the yeast RAM network, primary screen, dse1pr::URA3 reporter, 5-FOA selection | S. cerevisiae dse1pr::URA3 reporter, 5-FOA growth OD615, 2 d; analog-sensitive cbk1-as2 kinase mutant strain | inhibition, % at 50 µM | 190,000 compounds, 1.8% hits | AID 868, 2007;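 active means inhibition above a set limit, 3 SD over mean compound inhibition, cut at about 8.4% in these data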;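 further: 0% = DMSO-only wells with no growth and 100% = 10 µM 1-NA-PP1 full growth; inhibition rescues growth on 5-FOA so higher OD means more RAM inhibition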
Yeast growth inh: growth inhibitors of yeast BB579 in restrictive medium, primary screen, yeast lifespan-shortening project, S. cerevisiae. OD615, 48 h. inhibition, % at 10 µM. 140,000 compounds, 0.51% hits. AID 804, 2007;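 active means inhibition above a set limit, 3 SD over the mean compound inhibition, cut at about 44% in these data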
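System: DeaD yeast strain BB579; buffer or medium: CSMM-D dextrose restrictive medium; technique: OD at 615 nm; schedule: 4 h cell preincubation, 48 h compound exposure, 30 °C humidified; doses: single 10 µM dose; controls: amphotericin B 10 µg/mL, positive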
Yeast life ext: compounds extending yeast replicative lifespan, primary screen, S. cerevisiae, OD615; inhibition of the nicotinamide effect, % at 10 µM; 130,000 compounds, 0.68% hits; S. cerevisiae growth with nicotinamide; deaD strain in restrictive glucose medium; AID 775, 2007;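 active means inhibition above a set limit, placed 3 SD over the median of all compounds, cut at about 26% in these data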;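 further: 0% = nicotinamide-treated wells and 100% = cells grown without nicotinamide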
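assay system = DeaD-strain S. cerevisiae | buffer or medium = restrictive glucose medium | reagent = 1.5 mM nicotinamide | compound = 10 µM single point, 0.25% DMSO | incubation = 48 h compound exposure at 30 °C, humidified | signal = OD615 measurement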
hDAT+cocaine: changed hDAT dopamine uptake under cocaine IC80, either direction, primary screen, cocaine antagonist project, cell-based, LLC-PK1 hDAT, [14C]-dopamine uptake, MLSMR. Sodium-dependent dopamine transporter (Homo sapiens), Q01959. LLC-PK1 hDAT cells, [14C]-dopamine uptake with cocaine IC80; actives deviate in either direction. B-score at 10 µM. 110,000 compounds, 1.3% hits. AID 449768, 2010;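 active means Z score or B-score, a plate-position-corrected score, falls beyond the plate's 99.7% confidence bounds, in either direction; inactive means both scores lie inside the 99.7% bounds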;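 further: scored against the spread of the other compound wells on the same plate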
Target sequence (Q01959 whole entry, looked up): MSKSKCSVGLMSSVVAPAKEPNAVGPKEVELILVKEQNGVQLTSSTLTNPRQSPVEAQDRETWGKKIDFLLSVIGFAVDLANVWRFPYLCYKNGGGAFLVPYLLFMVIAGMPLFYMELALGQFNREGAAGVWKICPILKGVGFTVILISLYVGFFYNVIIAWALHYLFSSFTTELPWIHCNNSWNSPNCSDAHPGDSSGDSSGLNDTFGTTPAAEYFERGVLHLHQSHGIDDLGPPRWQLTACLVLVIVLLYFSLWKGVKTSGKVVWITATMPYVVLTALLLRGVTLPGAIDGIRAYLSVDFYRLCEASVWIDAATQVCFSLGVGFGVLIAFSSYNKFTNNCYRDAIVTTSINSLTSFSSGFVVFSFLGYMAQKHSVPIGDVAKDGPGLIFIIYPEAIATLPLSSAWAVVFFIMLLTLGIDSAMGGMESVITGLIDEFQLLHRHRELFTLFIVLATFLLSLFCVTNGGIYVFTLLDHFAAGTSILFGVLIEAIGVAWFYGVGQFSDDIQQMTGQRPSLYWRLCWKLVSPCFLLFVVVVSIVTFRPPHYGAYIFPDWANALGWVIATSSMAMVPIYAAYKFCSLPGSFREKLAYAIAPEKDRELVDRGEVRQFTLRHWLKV
* hit, by the source's call; . = not tested or not shown. Hits are enriched below; roughly 6.1% of the tested compounds scored in any of these assays.

SMILES	Measles CPE	WT yeast gro inh	RAM network inh	Yeast growth inh	Yeast life ext	hDAT+cocaine
CCOC(=O)c1c(C)oc2c1c1c(c3ccccc32)OCN(Cc2cccnc2)C1	22.6	-1.4	2.2	-16.0	-22.9	0.0398
C/C(=N\N=C(/N)SC1CC(=O)N(c2cccc(Cl)c2)C1=O)c1cccs1 (stereo unspecified)	11.7	94.2*	0.3	-14.4	-9.3	.
Cc1cccc(-c2nnc(SCc3ccc(C#N)cc3)n2Cc2ccco2)c1	2.5	9.8	2.6	-39.9	-12.4	1.69
Cc1c(Cl)cccc1NC(=S)NCCC(c1ccccc1)c1ccccc1	2.6	78.4*	6.3	19.4	-0.5	-0.042
O=C1c2cccc(OCC(=O)N3N=C(c4cccs4)CC3c3ccc(F)cc3)c2CCN1Cc1cccnc1 (stereo unspecified)	18.9	42.5	1.8	-3.8	13.7	.
NC(=O)CC(NC(=O)c1ccccc1)c1ccc(NCCc2ccc(Cl)cc2)c([N+](=O)[O-])c1 (stereo unspecified)	.	.	.	.	.	1.17
NC(=O)C1CCN(C(=O)CC2(CC(=O)O)CCCCC2)CC1	.	0.7	0.2	.	.	.
O=C(OCCN1CCN(c2ncc(C(F)(F)F)cc2Cl)CC1)c1ccc(F)cc1	8.2	-12.4	1.9	-31.2	-1.2	0.0841
CC1Cc2cc(-c3csc(NC(=O)Cc4ccccc4)n3)ccc2N1S(C)(=O)=O (stereo unspecified)	71.3*	24.6	4.3	-8.1	-4.8	-0.0741
O=C(CNCC1CCCO1)Nc1ccccc1N1CCCCCC1 (stereo unspecified)	4.5	6.8	1.1	-1.8	-6.9	-0.155
CCn1c(NC(=O)c2ccc(F)cc2)c2ccccc2nc1=O	1.6	58.2*	0.1	-53.0	-3.0	-0.661
COc1ccccc1OCC(=O)NNC(=O)c1cccs1	5.8	5.8	1.8	-39.1	33.3*	.
Cc1cc([N+](=O)[O-])ccc1N=Nc1c(N)[nH]n(-c2ccccc2)c1=O	.	2.3	8.6*	.	.	.
O=C(NC1CCCCCC1)C(=S)NCc1ccccc1	.	73.4*	3.7	.	.	.
COc1ccccc1NC(=S)N(Cc1ccc(C)cc1)Cc1ccccn1	.	-6.8	-0.6	.	.	.
O=C(Nc1ccccn1)c1ccco1	25.8	70.0*	0.1	-36.7	-24.8	-0.959
Cn1ncc([N+](=O)[O-])c1C(=O)Nc1nccs1	19.6	3.9	-0.7	-9.8	1.0	.
CCN(CC)C(=O)/C(=C\c1ccc(Br)cc1)NC(=O)c1ccccc1OC	3.8	10.8	0.5	-4.2	-0.2	14.6*
Cc1cc(C)n(-c2ccc(C(=O)OCC(=O)NC(c3ccccc3)c3ccccc3)cc2)n1	50.8*	9.9	6.4	-51.4	5.4	.
C=CCNC(=O)COC(=O)c1cc(S(=O)(=O)N2CCOCC2)ccc1N1CCCCC1	13.6	14.8	0.1	-65.1	1.2	1.24
Cc1ccc(N=Nc2ccc(O)c3ncccc23)cc1	2.9	63.8*	3.3	55.4*	-0.5	.
CCCCNCCOc1ccccc1-c1ccccc1	6.4	13.6	0.1	-12.6	3.4	.
CN(Cc1ccc(OC(F)F)cc1)Cc1nc2c(Br)cc(Br)cc2c(=O)[nH]1	.	69.8*	0.2	.	.	.
CCC(C)NC(=O)CSc1nnc(-c2cc(-c3cccs3)nc3ccccc23)o1 (stereo unspecified)	23.2	-8.6	5.4	-36.4	-13.4	-0.597
COc1cc(C(=O)NCC(c2ccco2)N(C)C)cc(OC)c1OC (stereo unspecified)	6.9	4.9	0.4	7.6	-7.0	.
SMILES	Measles CPE	WT yeast gro inh	RAM network inh	Yeast growth inh	Yeast life ext	hDAT+cocaine
COc1ccc(C2=NOC(C3(S(=O)(=O)c4ccccc4)CC(O)C3)C2)cc1 (stereo unspecified)	.	.	.	.	.	0.0555
COc1ccc(NC(=O)CSc2nnc(-c3ccco3)n2C)cc1	28.0	5.8	-0.4	-60.9	-2.6	-0.00743
N#Cc1nnn(Cc2ccccc2)c1N	.	-11.3	1.2	.	.	.
O=C(N/N=C/c1ccc(N2CCOCC2)s1)c1ccccc1Cl	.	.	2.3	.	.	.
COc1cc(OC)cc(C(=O)NCCNC(=O)c2ccco2)c1	28.8	-16.1	-0.6	-7.9	.	0.711
CC1(C)CC(=O)c2cnc(NC(=O)CSc3nc4ccccc4o3)nc2C1	17.2*	-7.2	6.5	-22.0	.	-0.186
COc1nc(-c2ccncc2)nc2ccccc12	26.7	53.0	-0.5	-47.1	-26.0	0.202
CCC(C)c1ccc(NC(=S)NC2CCN(Cc3ccccc3)CC2)cc1 (stereo unspecified)	5.9	74.8*	-0.5	-6.5	-1.5	.
Cc1ccc2[nH]c3c(c2c1)CC/C(=C/c1ccccc1)C3=O	9.1	20.1	4.2	-86.2	80.9*	-0.789
COc1ccc(NC(=O)c2cccs2)cc1	27.1	5.3	-1.2	-16.3	.	0.565
C=C(C)COc1ccc(-c2[nH]ncc2Oc2cccc(OC)c2)c(O)c1	5.8	1.0	4.0	75.2*	-30.8	-2.02
O=c1oc2cc(Oc3c([N+](=O)[O-])cc(C(F)(F)F)cc3[N+](=O)[O-])ccc2c2c1CCCC2	10.8	62.2*	1.1	-48.0	10.7	-0.847
CC(C)CCNC(=O)Cc1c(C(=O)O)[nH]c2ccc(Cl)cc12	45.5*	-14.6	4.3	-23.4	-4.9	0.439
COc1ccc(C(=O)OCC2CC(c3ccccc3)=NO2)cc1OC (stereo unspecified)	.	4.6	3.5	.	.	.
COc1cc(C)nc(N2CCC(C(=O)NC3CCCCC3)CC2)n1	7.2	-0.8	1.6	-49.8	-10.6	0.504
Cc1cccc(Nc2nnc(SCC(=O)NCc3cccs3)s2)c1C	3.9	4.1	-1.1	-5.5	2.5	.
CCCCSCCCNC(=O)Nc1ccc(CC)cc1	.	24.1	0.2	.	.	.
O=C1C/C(=C/NCc2ccccc2)C(=O)N1	41.0*	7.7	1.2	-6.9	-7.6	-0.928
CC1=CC(=O)C=C(C)C1=NOS(=O)(=O)c1ccccc1	4.3	-22.1	-1.6	99.8*	-28.3	-0.7
Cc1cc(Nc2nc3ccccc3nc2Cl)n(-c2ccccc2C)n1	4.7	63.5*	-0.8	1.1	-7.8	-0.021
Cc1occc1-c1nnc(SCC(=O)NCCc2ccccc2)n1C(C)c1ccccc1 (stereo unspecified)	4.1	-0.3	5.5	-17.8	-7.0	2.71*
NC(=S)N/N=C1/CCSc2ccc3ccccc3c21	.	76.0*	0.7	.	.	.
Cc1cccc(-c2cc(C(=O)NCc3ccccn3)c3ccccc3n2)c1	13.8	0.7	-0.4	-20.6	-5.2	.
O=C(CCCC(=O)N(CC(=O)NC1CCCC1)C1CCCC1)Nc1ccccn1	69.7*	-6.3	0.4	-47.5	5.3	0.366
Cc1onc(-c2ccccc2Cl)c1C(=O)Nc1sc2c(c1C(N)=O)CCC(C)C2 (stereo unspecified)	7.4	68.8*	3.3	-50.8	.	.
